Measurements as given in PubChem BioAssay AID504490 (NMMLSC, 2011).
Hit rate of the full screen: of about 340,000 compounds, about 1,100 (0.32%) were called active.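 The calls were made as follows: active = inhibition above a set limit, near 3 SD of compounds lacking own fluorescence (cut at about 54% in these data); inactive = the rest.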 For the sample, actives were picked, then their nearest neighbours and some compounds at random.

Test system: beta-arrestin 1 C-terminal peptide binding to AP2 beta2-adaptin appendage (human)
Assay: blockers of arrestin peptide association with AP2 adaptin – biochemical, GPCR trafficking, flow cytometry, primary screen (AID 504490);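 also: plate controls were DMSO wells for no effect and 5 µM unlabelled arrestin peptide for full effect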
Conditions: FITC-arrestin peptide / GST-AP2 beads, at 10 µM, stronger effect = higher value, AP2 beta2 appendage carries R879A mutation
Outline: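 Material – AP2 appendage R879A on GSH beads · Buffer or medium – PBS with 0.05% Tween 20 and 0.1% BSA · Probe or stimulus – fluorescein-tagged arrestin peptide at 50 nM final · Incubation – compound with beads 12 min RT, then probe 1 h RT · Detection – high-throughput flow cytometry of beads, ex 488, em 535 nm · Evaluation – percent response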

Row | SMILES | inhibition
1 | O=C(NCc1ccco1)c1cc2sccc2n1Cc1ccc(F)cc1 | 1.12% (inactive)
2 | COc1ccc(Cc2nnc(SCC(=O)c3cccc([N+](=O)[O-])c3)n2C)cc1 | 7.36% (inactive)
3 | CCOc1ccccc1C1CC(c2ccc(Cl)cc2)Nc2nc(N)nn21 (stereo unspecified) | 10.8% (inactive)
4 | CN(C(=O)c1cccc([N+](=O)[O-])c1)c1ccccc1C(=O)NCc1ccccc1 | -22.1% (inactive)
5 | CCC(=O)Nc1nc2ccccc2n1Cc1ccccc1C | 69.6% (active)
6 | Cc1cccc(NC(=O)C2CCCN(C(=O)Nc3ccc(F)cc3)C2)c1C (stereo unspecified) | 25% (inactive)
7 | CC(NC(=O)COC(=O)c1cc(=O)[nH]c2ccccc12)c1ccccc1 (stereo unspecified) | 11.9% (inactive)
8 | O=C(NCCc1ccc(Cl)cc1)C1CC(=O)N(C2CCCCC2)C1 (stereo unspecified) | 6.36% (inactive)
9 | CC(=O)N1C(=O)/C(=C2\SC(=S)N(NC(=O)c3ccc(O)cc3)C2=O)c2ccccc21 | 7.23% (inactive)
10 | Cc1ccc(C)c(NC(=S)NNC(=S)Nc2ccc(C(C)C)cc2)c1 | 60.6% (active)
11 | O=c1[nH]n2c(-c3ccccc3)nc(O)c2c2ccccc12 | -0.17% (inactive)
12 | O=C(NC1=CC(=O)c2ccccc2C1=O)c1ccccc1 | 19.2% (inactive)
13 | COc1ccc(-n2ncc3c2CC(C)(C)CC3NC(=O)CCc2c(C)noc2C)cc1 (stereo unspecified) | 5.75% (inactive)
14 | COC(=O)CN1C(=O)[C@H]2[C@@H](/C=C/c3ccccc3)N3C(=O)CN(Cc4ccccc4)C(=O)[C@@]3(Cc3ccccc3)[C@H]2C1=O | -5.14% (inactive)
15 | COc1ccc(OCC(=O)NN2Cc3ccccc3C2=N)cc1 | 10.9% (inactive)
16 | COc1ccc(C2(CNC(=O)C(c3ccccc3)c3ccccc3)CCOCC2)cc1OC | -2.16% (inactive)
17 | CCC(C(=O)OC)n1cnc2c(oc3ccccc32)c1=O (stereo unspecified) | 54.6% (active)
18 | Brc1ccccc1C1Nc2cccc3cccc(c23)N1 | 56% (active)
19 | COC(=O)C1=C(C(=O)OC)C2(OC1c1ccc(Br)cc1)C(=O)c1ccccc1C2=O (stereo unspecified) | 7.98% (inactive)
20 | CCOC(=O)c1sc(NC(=O)CSc2nc(O)c(Cc3ccccc3)c(=O)[nH]2)nc1C | 45.5% (inactive)
21 | COc1ccc(C(C)(C)C)cc1NC(=O)CCN1C(=O)C2CCCCC2C1=O (stereo unspecified) | 4.94% (inactive)
22 | Cc1coc2c(O)cc3c(c12)OC1(N2CCCCC2)C(=O)NCCCC31 (stereo unspecified) | 9.81% (inactive)
23 | Cc1cccc(C(=O)OC(C)CN2CCCC2)c1 (stereo unspecified) | 14.8% (inactive)

Row | SMILES | inhibition
24 | O=c1[nH]c2ccccc2n2c(-c3ccccc3)nnc12 | 55.3% (active)
25 | CCCn1c(O)c(CN2CCCC(C)C2)c(C)c(C#N)c1=O (stereo unspecified) | 11.7% (inactive)
26 | Cc1ccc(CC2C(=O)N(c3ccc(F)cc3)C(=O)C2C)cc1 (stereo unspecified) | -10.9% (inactive)
27 | Cc1cc(/C=C2/SC(=O)N(CC(=O)N3CCCC3)C2=O)c(C)n1C | -9.22% (inactive)
28 | CC(=O)Nc1ccc(NC(=O)CN2C(=O)COc3ccc(S(=O)(=O)N4CCCCC4)cc32)cc1 | -9.58% (inactive)
29 | Cc1cc(C)cc(C(=O)NC(=S)Nc2ccc3[nH]c(=O)[nH]c3c2)c1 | 10.9% (inactive)
30 | Cc1ccc(S(=O)(=O)N2CCN(C(=O)Cn3c(=O)cnc4ccccc43)CC2)c(C)c1 | -13.3% (inactive)
31 | CCC(C(=O)OC)n1cnc2scc(-c3ccc(C)cc3)c2c1=O (stereo unspecified) | -1.08% (inactive)
32 | CC(=O)Nc1ccc(S(=O)(=O)N2CCN(C(=O)c3ccccc3F)CC2)cc1 | -16.7% (inactive)
33 | CCOC(=O)c1ccc(NC(=S)N2CCN(c3ccccn3)CC2)cc1 | -3.13% (inactive)
34 | COC(=O)c1cc(NC(=O)c2nn(C)c(=O)c3ccccc23)cc(C(=O)OC)c1 | 66.5% (active)
35 | Cc1nc2c(ncn2-c2ccccc2)c(=O)n1NC(=O)CN1CCCC1 | -8.96% (inactive)
36 | COC(=O)[C@H](C(C)C)n1c(C)c(C(C)=O)c(C(C)=O)c1C | -0.72% (inactive)
37 | S=C(Nc1cccnc1)Nc1ccccn1 | 3.47% (inactive)
38 | O=C(Nc1ccccc1N1CCOCC1)c1ccncc1 | -0.66% (inactive)
39 | COc1cccc(CNC(=O)C2CC(=O)N(C3CCCCCCC3)C2)c1 (stereo unspecified) | -10.2% (inactive)
40 | CC(C)c1nnc(NC(=O)CCC(=O)N2CCN(c3cccc(Cl)c3)CC2)s1 | 59.1% (active)
41 | Brc1cc(/C=N/n2cnnc2)oc1Br | 1.91% (inactive)
42 | O=C(NCCc1ccccn1)c1cc(-c2ccc(Cl)cc2)nc2ccccc12 | 13.5% (inactive)
43 | Cn1c(N)c(C(=O)COC(=O)c2ccc3ccccc3c2)c(=O)n(C)c1=O | 7.54% (inactive)
44 | CC(C)(C)c1cnnn1-c1ccc([N+](=O)[O-])cc1 | -1.38% (inactive)
45 | N#Cc1ccc(-c2ccc(Cl)cc2)nc1Oc1ccc(F)cc1 | -5.52% (inactive)
46 | Cc1cccc(NC(=S)NC(=O)c2ccc(Br)o2)c1 | 61.8% (active)

Row | SMILES | inhibition
47 | Cc1ccc(S(=O)(=O)/N=C(/Nc2ccccn2)c2ccc(Cl)cc2)cc1 | 70.7% (active)
48 | CCOc1ccc(/C=N/OCC(=O)NCc2cccs2)cc1 | -13.4% (inactive)
49 | O=C(C1CCC1)N1CCN(c2ccccc2)CC1 | 4.58% (inactive)
50 | CC(C)C[C@H](NC(=O)N1CCn2c1nc1ccccc12)C(=O)NC1CC1 | 60.8% (active)
51 | COc1cc(/C=C/C(=O)OCC(=O)c2ccccc2)cc(OC)c1OC | 10% (inactive)
52 | N#CCSc1nn(-c2ccc(F)cc2)c(=S)s1 | 1.03% (inactive)
53 | CC(C)[C@H](NC(=O)N1CCn2c1nc1ccccc12)C(=O)NC1CC1 | 35.9% (inactive)
54 | Cc1ccc(NC(=O)CN2CCC3(O)CCCCC3C2c2ccc3c(c2)OCO3)c(C)c1 (stereo unspecified) | 1.75% (inactive)
55 | CC(CN1CCOCC1)OC(=O)c1ccc(Cl)cc1Cl (stereo unspecified) | 8.15% (inactive)
56 | CC(=O)OC1CCC2C3CCC4=C(CC(F)C(=O)C4)C3CCC12C (stereo unspecified) | -26.5% (inactive)
57 | CCOC(=O)N1CCN(C(=O)C(C)NC(=O)c2ccco2)CC1 (stereo unspecified) | 47.5% (inactive)
58 | Cn1cnnc1Sc1ccc(CN2CCN(C3CCCC3)C(CCO)C2)o1 (stereo unspecified) | -10.1% (inactive)
59 | CCOc1ccc(C(=O)NC2CCN(S(=O)(=O)CC)CC2)cc1 | 2.75% (inactive)
60 | c1ccc(Cc2ccc(OCCn3ccnc3)cc2)cc1 | -5.61% (inactive)
61 | CCc1nnc(NC(=O)CCC(=O)N2CCN(c3cc(C)ccc3C)CC2)s1 | 27.2% (inactive)
62 | Cc1c(C(=O)NNC(=O)c2ccncc2)oc2ccccc12 | -2.61% (inactive)
63 | Cc1ccc(C2(C)NC(=O)N(CC(=O)N3CC(=O)Nc4ccccc43)C2=O)cc1 (stereo unspecified) | -7.93% (inactive)
64 | CC(=O)NCCNC(=O)c1cc(-c2cccc3ccccc23)nc2ccccc12 | 60.3% (active)
65 | Cc1ccc(N=C2NC(=O)/C(=C/C=C/c3ccco3)S2)cc1C | 42.9% (inactive)
66 | CC(C)c1ccc(NC(=S)NC2CC3C=CC2C3)cc1 (stereo unspecified) | -12.9% (inactive)
67 | COc1ccc(CCNc2ncnc3c2nnn3Cc2ccccc2)cc1 | 56% (active)
68 | CC1CN(C(=O)c2ccccc2NS(=O)(=O)c2cccc([N+](=O)[O-])c2)CC(C)O1 (stereo unspecified) | 2.09% (inactive)
69 | O=C(CSc1nnc(COc2ccc(Cl)cc2)n1Cc1ccco1)N1CCNC1=O | -11.3% (inactive)

Row | SMILES | inhibition
70 | CC(=O)c1c(C)[nH]c(C(=O)COC(=O)CCOc2ccc(C)cc2)c1C | 5.24% (inactive)
71 | Cc1ccc2[nH]cc(CCNC(=O)c3ccc([N+](=O)[O-])cc3)c2c1 | 5.19% (inactive)
72 | CCC(C)NC(=O)c1nn(C)c(=O)c2ccccc12 (stereo unspecified) | -22% (inactive)
73 | Cc1cc(C(=O)OCC(=O)c2c(N)n(C)c(=O)n(C)c2=O)c(C)o1 | 104% (active)
74 | Cc1cccc(Oc2c([N+](=O)[O-])c(=O)n(C)c3ccccc23)c1 | 8.99% (inactive)
75 | Cc1ccc(CNC(=O)C2CC(=O)N(C3CCCCCCC3)C2)cc1 (stereo unspecified) | 93.8% (active)
76 | Cc1ccc(S/C(=N\S(=O)(=O)c2ccc(Cl)cc2)c2ccccc2)cc1 | 2.53% (inactive)
77 | Cc1ccc(C)c(N(CC(=O)NCc2ccco2)C(=O)CCC(=O)Nc2ccccn2)c1 | -8.6% (inactive)
78 | Cc1ccc(C(=O)CN2C(=O)NC3(CCOc4ccccc43)C2=O)s1 (stereo unspecified) | -5.1% (inactive)
79 | COc1ccc(-c2[nH]ncc2CN(C)Cc2c(C)n[nH]c2C)c(OC)c1 | 6.55% (inactive)
80 | O=C1NC(=O)C(CCc2ccccc2)(c2ccccc2)N1 (stereo unspecified) | -9.95% (inactive)
81 | COc1cc2c(cc1OC)CN(C(=O)c1cc(=O)c3ccccc3o1)CC2 | 82.5% (active)
82 | COc1ccc([C@H]2CC(=O)C=C(c3ccc(C)cc3)C2)cc1 | 18.7% (inactive)
83 | CC(=O)Nc1ccc(S(=O)(=O)N2CCC(N(C)CCC(C)C)CC2)cc1 | -0.3% (inactive)
84 | Cc1ccc(S(=O)(=O)N2CCN(C(=O)c3ccccc3-c3nc4ccccc4s3)CC2)c(C)c1 | 66.5% (active)
85 | CC(CN1CCCCC1)OC(=O)c1ccccc1Cl (stereo unspecified) | 84.6% (active)
86 | CCc1ccccc1N(CC(=O)NCC1CCCO1)C(=O)CCC(=O)Nc1nccs1 (stereo unspecified) | -16.6% (inactive)
87 | Cc1ccc2nsnc2c1S(=O)(=O)N1CCCC1C(=O)O (stereo unspecified) | 19.9% (inactive)
88 | O=C(CC12CC3CC(CC(C3)C1)C2)NCc1ccco1 | 5.06% (inactive)
89 | NS(=O)(=O)c1ccc(CNC(=O)c2cccc(Oc3ccccc3)c2)cc1 | 10.4% (inactive)
90 | COc1cc2c(cc1OC)C(c1ccccc1Br)NC(=O)C2 (stereo unspecified) | -7.73% (inactive)
91 | CC(=O)N(C1=C(Cl)C(=O)c2ccccc2C1=O)c1ccc(C(=O)O)cc1 | 64.7% (active)
